APP 5'UTR act: activates APP 5'UTR luciferase reporter; actives 1% (n = 190,000); SH-SY5Y APP 5'UTR luciferase reporter, luminescence; zero percent = DMSO vehicle wells; activation, % at 2 µM; AID 1276;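 active = activation above a set limit, based on mean plus 3 SD of controls, cut at about 140% in these data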
PERK inhibitor: inhibitors of human PERK kinase; inhibition, % at 5.6 µM; actives 0.17% (n = 220,000); AID 1416; Q9NZJ5; CHO PERK-DD fusion, SEAP luminescence translation reporter;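 active = inhibition above the mean inhibition of all tested compounds plus 3 SD, set separately per screening campaign, cut at about 2.9% in these data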;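 also: PERK kinase domain activated by AP20187 dimerizer at 100 nM; 0% = DMSO with dimerizer and 100% = rapamycin at 8.4 µM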
Target sequence (Q9NZJ5 whole entry, looked up, the tested form may be a part): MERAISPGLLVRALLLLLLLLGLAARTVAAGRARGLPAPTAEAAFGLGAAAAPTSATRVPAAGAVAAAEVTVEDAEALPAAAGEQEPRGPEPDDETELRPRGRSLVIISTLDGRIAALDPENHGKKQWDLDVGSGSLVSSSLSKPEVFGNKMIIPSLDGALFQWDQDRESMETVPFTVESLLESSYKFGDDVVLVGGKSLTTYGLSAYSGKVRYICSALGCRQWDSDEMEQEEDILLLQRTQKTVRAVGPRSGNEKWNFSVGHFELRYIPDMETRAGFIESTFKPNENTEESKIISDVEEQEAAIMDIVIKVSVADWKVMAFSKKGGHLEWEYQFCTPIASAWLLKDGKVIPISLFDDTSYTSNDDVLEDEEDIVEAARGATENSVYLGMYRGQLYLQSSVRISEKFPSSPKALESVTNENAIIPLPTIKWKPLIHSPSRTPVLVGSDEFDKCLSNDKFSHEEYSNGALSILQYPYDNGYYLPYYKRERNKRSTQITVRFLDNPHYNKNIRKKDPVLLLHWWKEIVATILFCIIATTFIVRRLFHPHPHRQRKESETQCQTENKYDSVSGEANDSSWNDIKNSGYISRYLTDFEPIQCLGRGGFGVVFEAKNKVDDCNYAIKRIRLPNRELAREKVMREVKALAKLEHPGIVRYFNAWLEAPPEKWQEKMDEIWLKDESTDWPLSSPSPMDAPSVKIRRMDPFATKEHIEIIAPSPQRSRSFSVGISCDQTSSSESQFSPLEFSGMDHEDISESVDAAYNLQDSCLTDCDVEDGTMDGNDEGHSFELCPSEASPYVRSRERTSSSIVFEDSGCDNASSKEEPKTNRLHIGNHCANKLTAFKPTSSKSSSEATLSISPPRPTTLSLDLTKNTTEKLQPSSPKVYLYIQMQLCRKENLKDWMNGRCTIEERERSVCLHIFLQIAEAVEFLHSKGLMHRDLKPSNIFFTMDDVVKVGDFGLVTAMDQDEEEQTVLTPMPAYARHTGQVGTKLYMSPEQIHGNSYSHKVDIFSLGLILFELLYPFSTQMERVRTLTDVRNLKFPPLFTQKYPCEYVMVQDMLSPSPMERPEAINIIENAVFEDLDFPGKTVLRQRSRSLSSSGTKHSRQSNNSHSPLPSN
STAT1 activator: STAT1 signaling activation; NIH 3T3 STAT1-luciferase reporter, IFN-gamma, luminescence; 100% = IFN-gamma alone, no compound; AID 932; actives 2.6% (n = 200,000); activation (% of control), % at 5.5 µM;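 active = activation above the screen-wide mean activation plus 3 SD, cut at about 130% in these data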;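 also: raw ratio to IFN-gamma control signal so 100% means no change and 0% no light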
AHR act: activators of human aryl hydrocarbon receptor. AID 2796. P35869. actives 2.5% (n = 320,000). AHR-responsive luciferase reporter cells, luminescence. activation, % at 5 µM; in the data active = activation above about 47%;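 also: 0% = vehicle wells and 100% = reference agonist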
Mdm2 ligase inh: inhibitors of human Mdm2 E3 ubiquitin ligase; Q00987; cell-based MDM2 ubiquitination luciferase reporter, 2 h; 0 = plate control, 100 = twice control, blank-subtracted; signal enhancement, % at 5 µM; actives 0.11% (n = 210,000); AID 1230;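 active = signal enhancement of 30% or more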;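 also: luminescence tracks abundance of the self-degrading MDM2-luciferase fusion protein; higher signal means inhibition of MDM2 E3 ligase activity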
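Material: stable MDM2–luciferase fusion reporter cells / Quantity: 2000 cells/well / Dosing: single 5 µM compound dose, 0.2% final DMSO / Buffer or medium: DMEM / Schedule: 4 h cell settling then 2 h compound exposure, 37 °C / Detection: luminescence with SteadyLite reagent, 15 min at room temperature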
NF-kB expr up: compounds increasing NF-kB expression in human neuronal cells; NF-kB reporter expression; hits give high values; fold change at 12.5 µM; actives 1.6% (n = 190,000); AID 1239; in the data active = fold change above about 3.3
The depositor's hits bear a star; x = no result shown. A selection: hits, their analogues and other compounds. The true share with any hit is near 4.5%.

SMILES | APP 5'UTR act | PERK inhibitor | STAT1 activator | AHR act | Mdm2 ligase inh | NF-kB expr up
C=CCn1c(SCc2ccccc2Cl)nnc1-c1sc2nc(C)cc(C)c2c1N | x | 0 | x | 79* | -8 | x
Cc1ccnc(NC(=O)c2cccc(S(=O)(=O)Nc3ccc(C)cc3C)c2)c1 | x | x | x | 61* | x | x
COc1cccc(-c2[nH]nc3c2C(c2ccsc2)C(C#N)=C(N)O3)c1 (stereo not drawn) | 2 | 1 | 84 | 27 | 31* | 1.2
COc1ccc(-n2nc([N+](=O)[O-])c(=NCc3cccnc3)n2O)cc1 | 48 | 1 | 149* | 4 | 3 | 2.7
C=CCNc1ncnc2c1ncn2C1OC(CO)C(O)C1O (stereo not drawn) | -10 | 3.0* | 85 | 1 | -4 | 0.61
Oc1ccc(/C=N/Nc2cccc(Cl)n2)c(O)c1 | x | x | x | 4 | x | x
Brc1ccc(OCc2cn3ccccc3n2)cc1 | 140* | 2 | 147* | -5 | -58 | 4.6*
c1ccc2c(c1)ncn2-c1ccc(-c2ccnc(-c3ccncc3)n2)cc1 | -6 | 1 | 102 | 44 | -19 | 0.84
CCC(=O)N1N=C(c2ccc(NS(C)(=O)=O)cc2)CC1c1ccc(N(C)C)cc1 (stereo not drawn) | 24 | 0 | 129* | 9 | 2 | 2
N#CCCn1ccc(NC(=O)c2ccc(Cl)cc2)n1 | 10 | 0 | 105 | 5 | -5 | 1.3
Cc1onc(-c2ccc(Cl)cc2)c1-c1ccnc(SCC(=O)Nc2cc(Cl)cc(Cl)c2)n1 | x | 0 | x | 4 | -12 | x
CCCC1CC(C(=O)Nc2ccccc2)C(=O)O1 (stereo not drawn) | x | x | x | -3 | x | x
COc1ccc2c(c1)cc1n2CCN=C1N | 15 | 0 | 90 | 4 | -16 | 1.4
CCOc1ccccc1CN1CCN(CC2=Cc3cc(OC)ccc3OC2)CC1CCO (stereo not drawn) | x | -2 | x | 2 | -16 | x
CCOC(=O)c1c(C)[nH]c(C)c1C(=O)CSc1nnc(-c2ccc(OC(F)F)cc2)o1 | -9 | 1 | 104 | 43 | -5 | 1
Cc1ccc(C(=O)Oc2oc(-c3ccccc3)nc2C=Nc2ccc(N(C)C)cc2)cc1 | 146* | 0 | 149* | 58* | -18 | 1.1
COc1cc(-c2noc(C)c2C(=O)NCCc2cccs2)cc(OC)c1OC | x | x | x | 9 | x | x
CCCCC(=O)Nc1cccc(-c2csc(-c3ccccc3)n2)c1 | 13 | 0 | 108 | 69* | 6 | 1.4
COc1cccc(CNC(=S)NC2CC2)c1 | 8 | 1 | 98 | 3 | -11 | 1.5
CCC(C)NC(=O)c1cc2c(=O)n3cccc(C)c3nc2s1 (stereo not drawn) | x | x | x | 65* | x | x
COc1ccccc1Oc1cn[nH]c1-c1ccc(OCC(=O)NN)cc1O | x | x | x | 44 | x | x
N=c1n(CCN2CCOCC2)c2ccccc2n1CC(=O)c1ccc(Cl)c(Cl)c1 | 12 | -2 | 102 | 91* | 5 | 0.84
O=C(CSCc1ccc(Cl)cc1)NCc1ccc2c(c1)OCO2 | 5 | 0 | 105 | 1 | -2 | 1.2
O=C(N/N=C/c1ccc([N+](=O)[O-])cc1)c1cccs1 | x | 1 | x | -1 | -14 | x
CCC(=O)Nc1cccc(NC(=S)NC(=O)c2ccccc2Cl)c1 | -5 | -1 | 111 | 5 | -7 | 1.8
SMILES | APP 5'UTR act | PERK inhibitor | STAT1 activator | AHR act | Mdm2 ligase inh | NF-kB expr up
CCC(CO)Nc1ncnc2c1cnn2-c1ccc(OC)cc1 (stereo not drawn) | 148* | 1 | 147* | 11 | -17 | 1.2
Cc1ccc(S(=O)(=O)N2CCCCC2)cc1NC(=O)C1CCC1 | x | x | x | 0 | x | x
COc1ccc(OCC(=O)Nc2cc(NC(=O)c3ccco3)ccc2OC)cc1 | x | x | x | 28 | x | x
COc1ccc(NC(=O)C/C(C)=N/NC(=O)c2ccco2)c([N+](=O)[O-])c1 | x | x | x | 2 | x | x
CCCC(=O)NNc1c2ccccc2nc2ccccc12 | 1 | 1 | 104 | -7 | -9 | 1.1
O=C(N/C(=C\c1ccc(Br)cc1)c1nc2ccccc2[nH]1)c1ccco1 | -2 | -1 | 104 | 75* | -8 | 1.1
CCn1ncc(/C=N/NC(=O)c2cc(Cl)ccc2OC)c1C | 50 | 0 | 100 | 76* | -10 | 1.4
Cc1cccc(NC(=O)CCC(=O)N/N=C/c2ccco2)c1 | -7 | 0 | 106 | 3 | -8 | 0.95
CCOC(=O)c1sc(=NC(=O)c2ccc(C)c(C)c2)n(C)c1C | 129 | 1 | 127 | 2 | -6 | 1
CCOC(=O)c1sc(Nc2nc3c(F)cccc3s2)cc1C | 90 | 1 | 99 | 52* | 5 | 1.4
Cc1cc(C)nc(SCC(=O)n2c3c(c4ccccc42)CCCC3)n1 | 2 | 1 | 98 | 25 | -11 | 1.1
Cc1ccc(-c2noc(COc3ccccc3C)n2)cc1 | 24 | 0 | 116 | 0 | -4 | 1.3
C#CCSc1nnc(-c2ccc(OC)cc2)o1 | 35 | 0 | 134* | 0 | -19 | 3
Fc1ccc(C(CNC(=S)NC2CCCCC2)N2CCOCC2)cc1 (stereo not drawn) | 10 | 0 | 105 | -1 | -4 | 1.3
O=C(Cn1cnc2ccccc21)N/N=C/c1ccc([N+](=O)[O-])cc1 | -11 | 0 | 96 | 49* | -16 | 0.84
Clc1ccc(N/N=C/c2cccnc2)cc1 | 41 | 1 | 111 | 31 | -11 | 1.8
c1cncc(Nc2nc(-c3cccs3)cs2)c1 | 7 | 0 | 132* | 58* | -8 | 2.4
O=c1[nH]c(N/N=C\c2ccc3c(c2)OCO3)nc2ccccc12 | 205* | -1 | 140* | 57* | -18 | 4.4*
Cc1cc(C)n2nc(-c3ccccc3)cc2n1 | 127 | 1 | 142* | 24 | -13 | 3.7*
CN(C)c1ccc(C(CNS(=O)(=O)c2ccc3ccccc3c2)N2CCOCC2)cc1 (stereo not drawn) | x | x | x | 4 | x | x
Cc1c(/C=N/NC(=O)c2ccccc2O)c2ccccn2c1C(=O)c1ccc(F)cc1 | 16 | -1 | 101 | 53* | x | 0.29
CCn1c(=O)c(C(=O)NNC(=O)c2ccccc2F)c(O)c2ccccc21 | x | x | x | 7 | x | x
O=C(NCCCN1CCOCC1)c1cc(-c2ccc(Br)cc2)nc2ccccc12 | x | x | x | 75* | x | x
CCn1c(SCC(=O)N/N=C/C=C\c2ccccc2[N+](=O)[O-])nc2ccccc21 | 4 | -1 | 92 | 33 | -10 | 0.67
O=C1C(Nc2ccccc2)=C(NS(=O)(=O)c2ccccc2)C(=O)c2ccccc21 | -10 | 1 | 96 | 57* | x | 0.86
O=C(N/N=C\c1ccc(Cl)s1)c1ccc(Cn2cccn2)o1 | -13 | 0 | 103 | 73* | 5 | 1.1
O=C(/C=C/c1ccccc1Cl)Nc1ccccc1 | x | 1 | x | 36 | -44 | x
Cc1c(C(=O)NNC(=O)c2ccccc2O)oc2ccc(Br)cc12 | x | x | x | 51* | x | x
CC(=O)n1cc(C(C[N+](=O)[O-])SCCN)c2ccccc21 (stereo not drawn) | 4 | 0 | 98 | 51* | -14 | 1.1

Screening results (PubChem BioAssay)
